ChEMBL document CHEMBL2203081 (Bioorg Med Chem Lett, 2012)

Experiments:
[1] = molecular target: Cyclin-dependent kinase 9 (Homo sapiens) (UniProt P50750); assay: Inhibition of CDK9 assessed as residual activity at 10 uM relative to control
[2] = molecular target: T1, Ephrin type-B receptor 3 (Homo sapiens) (UniProt P54753); assay: Inhibition of EPH-B3 assessed as residual activity at 1 uM
T1 sequence (whole entry): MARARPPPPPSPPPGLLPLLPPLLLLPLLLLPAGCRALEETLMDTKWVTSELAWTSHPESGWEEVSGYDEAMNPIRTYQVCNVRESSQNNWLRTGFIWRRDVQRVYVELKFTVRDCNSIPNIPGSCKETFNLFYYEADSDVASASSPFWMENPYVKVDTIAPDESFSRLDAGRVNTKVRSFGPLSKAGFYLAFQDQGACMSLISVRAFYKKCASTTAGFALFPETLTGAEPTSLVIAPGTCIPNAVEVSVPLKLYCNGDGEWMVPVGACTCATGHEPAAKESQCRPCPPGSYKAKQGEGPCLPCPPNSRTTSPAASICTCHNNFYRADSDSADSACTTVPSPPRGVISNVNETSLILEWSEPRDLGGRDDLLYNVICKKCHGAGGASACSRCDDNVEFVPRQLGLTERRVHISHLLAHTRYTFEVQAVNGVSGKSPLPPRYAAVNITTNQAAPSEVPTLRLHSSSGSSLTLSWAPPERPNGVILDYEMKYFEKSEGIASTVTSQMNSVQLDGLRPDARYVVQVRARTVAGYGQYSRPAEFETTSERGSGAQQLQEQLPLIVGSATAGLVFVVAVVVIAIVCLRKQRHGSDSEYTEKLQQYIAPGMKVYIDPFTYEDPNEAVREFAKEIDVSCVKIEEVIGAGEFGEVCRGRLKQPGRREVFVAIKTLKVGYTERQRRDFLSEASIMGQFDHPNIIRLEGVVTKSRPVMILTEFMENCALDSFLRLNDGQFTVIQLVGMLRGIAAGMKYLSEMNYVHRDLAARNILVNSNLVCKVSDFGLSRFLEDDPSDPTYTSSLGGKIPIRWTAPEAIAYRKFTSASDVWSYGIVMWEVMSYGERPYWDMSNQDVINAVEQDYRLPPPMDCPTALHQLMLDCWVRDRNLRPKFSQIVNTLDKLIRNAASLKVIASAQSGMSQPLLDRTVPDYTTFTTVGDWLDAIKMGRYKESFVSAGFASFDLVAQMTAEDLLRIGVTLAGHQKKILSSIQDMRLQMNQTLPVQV
Method in brief: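 Standard radioactivity-based enzymatic kinase assays on a 131-kinase panel run by the Dundee profiling service; residual kinase activity recorded.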

[3] = molecular target: Serine/threonine-protein kinase D2 (Homo sapiens) (UniProt Q9BZL6); assay: Inhibition of PRKD2 assessed as residual activity at 10 uM relative to control
Chain of Serine/threonine-protein kinase D2 (Homo sapiens) (Q9BZL6 whole entry): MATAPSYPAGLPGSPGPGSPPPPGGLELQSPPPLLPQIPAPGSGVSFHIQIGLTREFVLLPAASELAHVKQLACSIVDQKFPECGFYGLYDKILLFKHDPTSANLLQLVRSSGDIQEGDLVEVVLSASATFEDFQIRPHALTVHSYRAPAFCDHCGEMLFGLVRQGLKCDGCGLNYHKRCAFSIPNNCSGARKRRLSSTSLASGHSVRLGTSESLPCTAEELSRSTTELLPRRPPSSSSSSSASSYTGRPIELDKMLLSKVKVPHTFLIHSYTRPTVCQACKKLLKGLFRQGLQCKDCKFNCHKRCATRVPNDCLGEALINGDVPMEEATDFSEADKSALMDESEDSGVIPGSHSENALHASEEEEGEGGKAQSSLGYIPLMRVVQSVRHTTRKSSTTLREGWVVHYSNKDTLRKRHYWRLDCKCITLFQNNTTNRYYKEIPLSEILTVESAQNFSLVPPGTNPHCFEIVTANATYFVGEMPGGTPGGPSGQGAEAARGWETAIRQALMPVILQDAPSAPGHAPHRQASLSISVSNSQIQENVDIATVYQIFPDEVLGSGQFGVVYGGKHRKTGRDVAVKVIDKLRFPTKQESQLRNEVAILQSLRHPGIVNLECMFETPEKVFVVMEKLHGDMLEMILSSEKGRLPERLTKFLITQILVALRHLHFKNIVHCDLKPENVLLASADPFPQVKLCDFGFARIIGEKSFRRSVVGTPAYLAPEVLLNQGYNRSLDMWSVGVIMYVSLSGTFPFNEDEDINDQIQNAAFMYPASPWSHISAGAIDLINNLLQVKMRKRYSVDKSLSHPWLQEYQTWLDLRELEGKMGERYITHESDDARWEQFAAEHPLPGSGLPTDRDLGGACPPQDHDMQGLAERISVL

[4] = molecular target: Serine/threonine-protein kinase pim-1 (Homo sapiens) (UniProt P11309); assay: Inhibition of PIM1 assessed as residual activity at 10 uM
Chain of Serine/threonine-protein kinase pim-1 (Homo sapiens) (P11309 whole entry, looked up): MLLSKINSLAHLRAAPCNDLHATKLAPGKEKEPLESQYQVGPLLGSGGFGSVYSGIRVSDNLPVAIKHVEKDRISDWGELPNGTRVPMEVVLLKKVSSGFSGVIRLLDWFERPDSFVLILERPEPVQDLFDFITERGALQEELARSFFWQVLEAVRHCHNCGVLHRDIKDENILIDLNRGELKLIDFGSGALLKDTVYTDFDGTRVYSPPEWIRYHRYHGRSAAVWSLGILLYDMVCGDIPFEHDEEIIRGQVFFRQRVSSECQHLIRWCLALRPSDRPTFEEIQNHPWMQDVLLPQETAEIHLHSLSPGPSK

[5] = molecular target: T2, Ephrin type-B receptor 2 (Homo sapiens) (UniProt P29323); assay: Inhibition of EPHB2 assessed as residual activity at 10 uM relative to control
T2 sequence (whole entry): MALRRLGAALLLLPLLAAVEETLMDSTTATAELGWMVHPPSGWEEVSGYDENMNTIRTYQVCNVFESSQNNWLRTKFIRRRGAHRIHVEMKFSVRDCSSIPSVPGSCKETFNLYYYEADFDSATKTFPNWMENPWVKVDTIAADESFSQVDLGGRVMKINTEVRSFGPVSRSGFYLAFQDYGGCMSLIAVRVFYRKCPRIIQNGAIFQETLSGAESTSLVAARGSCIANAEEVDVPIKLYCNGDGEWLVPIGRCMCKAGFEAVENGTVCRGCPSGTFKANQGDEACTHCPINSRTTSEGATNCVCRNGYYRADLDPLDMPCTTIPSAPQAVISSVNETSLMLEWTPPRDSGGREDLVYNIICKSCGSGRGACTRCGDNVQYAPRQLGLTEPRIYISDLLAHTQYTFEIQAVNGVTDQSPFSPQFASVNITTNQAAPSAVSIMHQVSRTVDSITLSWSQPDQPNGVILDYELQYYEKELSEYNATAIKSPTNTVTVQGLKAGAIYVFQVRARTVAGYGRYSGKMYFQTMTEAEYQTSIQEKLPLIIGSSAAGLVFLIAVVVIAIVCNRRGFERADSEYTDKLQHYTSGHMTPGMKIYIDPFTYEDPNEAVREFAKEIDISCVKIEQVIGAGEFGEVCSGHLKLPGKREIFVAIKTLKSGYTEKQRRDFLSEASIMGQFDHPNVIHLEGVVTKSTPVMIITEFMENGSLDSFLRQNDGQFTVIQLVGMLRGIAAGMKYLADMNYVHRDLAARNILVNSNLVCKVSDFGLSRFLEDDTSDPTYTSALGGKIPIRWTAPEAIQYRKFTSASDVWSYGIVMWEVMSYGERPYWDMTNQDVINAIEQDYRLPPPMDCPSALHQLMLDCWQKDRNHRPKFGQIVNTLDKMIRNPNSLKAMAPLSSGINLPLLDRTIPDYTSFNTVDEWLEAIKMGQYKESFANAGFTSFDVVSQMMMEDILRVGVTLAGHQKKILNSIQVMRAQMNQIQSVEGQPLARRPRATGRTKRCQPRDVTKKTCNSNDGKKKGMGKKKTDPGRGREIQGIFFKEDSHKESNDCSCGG
Method in brief: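 Competition kinase-binding assay (KINOMEscan) across a non-redundant panel of 329 kinases beyond the radiometric panel; residual binding expressed relative to control.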

[6] = molecular target: T3, Mitogen-activated protein kinase kinase kinase 7 (Homo sapiens) (UniProt O43318); assay: Inhibition of TAK1 assessed as residual activity at 1 uM
T3 sequence (whole entry): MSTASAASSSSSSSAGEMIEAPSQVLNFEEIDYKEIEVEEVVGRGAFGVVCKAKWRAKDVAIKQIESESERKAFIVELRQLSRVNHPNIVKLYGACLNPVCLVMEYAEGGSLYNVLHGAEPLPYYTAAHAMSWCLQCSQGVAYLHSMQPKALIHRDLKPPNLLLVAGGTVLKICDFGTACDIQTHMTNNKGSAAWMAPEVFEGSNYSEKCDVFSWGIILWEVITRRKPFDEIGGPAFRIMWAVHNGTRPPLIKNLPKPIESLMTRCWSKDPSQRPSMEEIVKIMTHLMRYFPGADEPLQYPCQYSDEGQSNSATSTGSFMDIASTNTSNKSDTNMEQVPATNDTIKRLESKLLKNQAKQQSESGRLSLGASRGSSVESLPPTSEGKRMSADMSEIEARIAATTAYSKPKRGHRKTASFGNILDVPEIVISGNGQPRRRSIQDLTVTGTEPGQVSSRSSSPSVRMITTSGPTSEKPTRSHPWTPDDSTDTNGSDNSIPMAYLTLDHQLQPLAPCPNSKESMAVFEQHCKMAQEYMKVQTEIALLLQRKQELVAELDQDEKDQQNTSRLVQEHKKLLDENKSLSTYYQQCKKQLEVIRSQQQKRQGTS

[7] = molecular target: Serine/threonine-protein kinase 3 (Homo sapiens) (UniProt Q13188); assay: Inhibition of MST2 assessed as residual activity at 10 uM relative to control
Chain of Serine/threonine-protein kinase 3 (Homo sapiens) (Q13188 whole entry): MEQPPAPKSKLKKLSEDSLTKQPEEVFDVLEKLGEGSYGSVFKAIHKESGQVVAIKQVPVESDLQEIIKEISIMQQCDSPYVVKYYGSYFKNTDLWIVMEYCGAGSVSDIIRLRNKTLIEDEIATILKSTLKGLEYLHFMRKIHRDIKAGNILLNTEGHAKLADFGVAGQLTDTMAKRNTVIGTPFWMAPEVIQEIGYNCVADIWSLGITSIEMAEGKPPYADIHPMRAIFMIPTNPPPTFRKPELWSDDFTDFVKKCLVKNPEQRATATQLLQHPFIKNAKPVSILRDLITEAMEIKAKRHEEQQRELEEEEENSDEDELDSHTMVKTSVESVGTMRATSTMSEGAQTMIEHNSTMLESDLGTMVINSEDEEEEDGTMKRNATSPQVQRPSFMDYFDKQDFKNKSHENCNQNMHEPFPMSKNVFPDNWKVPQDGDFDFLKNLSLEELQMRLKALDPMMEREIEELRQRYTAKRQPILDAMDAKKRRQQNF

Chain of Cyclin-dependent kinase 9 (Homo sapiens) (P50750 whole entry): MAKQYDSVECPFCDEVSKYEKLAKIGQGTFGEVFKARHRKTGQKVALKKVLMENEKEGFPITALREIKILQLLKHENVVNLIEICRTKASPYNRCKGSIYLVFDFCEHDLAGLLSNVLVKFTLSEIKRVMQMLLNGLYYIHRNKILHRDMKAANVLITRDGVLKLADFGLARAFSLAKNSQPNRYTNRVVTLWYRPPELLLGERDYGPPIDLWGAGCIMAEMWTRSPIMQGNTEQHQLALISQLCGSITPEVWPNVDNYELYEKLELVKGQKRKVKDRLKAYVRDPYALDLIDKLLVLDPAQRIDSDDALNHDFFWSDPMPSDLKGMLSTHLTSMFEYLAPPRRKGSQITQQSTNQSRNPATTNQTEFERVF

O=C(Nc1cccnc1)c1cc(-c2ccnc(F)c2)ccc1OCc1ccccc1
Activity [1]: 57%
Activity [2]: 121%
Activity [3]: 74%
Activity [4]: 109%
Activity [5]: 71%
Activity [6]: 108%
Activity [7]: 23%
